# Measured values taken from ChEMBL document CHEMBL5653631, “A Potent and Selective ULK1 Inhibitor Suppresses Autophagy and Sensitizes Cancer Cells to Nutrient Stress” (iScience, 2018).
# Legend:
# [1] = biological target: Mitogen-activated protein kinase kinase kinase 9 (Homo sapiens) (UniProt P80192); test: Inhibition of human recombinant MLK1 at 40 nM in presence of ATP by radiometric assay relative to control
# [2] = biological target: RAC-alpha serine/threonine-protein kinase (Homo sapiens) (UniProt P31749); test: Inhibition of human recombinant AKT1 at 40 nM in presence of ATP by radiometric assay relative to control
# In short: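 Panel of 327 recombinant human kinases in radiometric activity assays, each screened in duplicate at a single inhibitor concentration; percent activity remaining relative to vehicle control, percent inhibition taken as 100 minus activity remaining.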
# [3] = biological target: T1, Serine/threonine-protein kinase TBK1 (Homo sapiens) (UniProt Q9UHD2); test: Inhibition of human recombinant TBK1 at 40 nM in presence of ATP by radiometric assay relative to control
# T1 sequence (whole entry): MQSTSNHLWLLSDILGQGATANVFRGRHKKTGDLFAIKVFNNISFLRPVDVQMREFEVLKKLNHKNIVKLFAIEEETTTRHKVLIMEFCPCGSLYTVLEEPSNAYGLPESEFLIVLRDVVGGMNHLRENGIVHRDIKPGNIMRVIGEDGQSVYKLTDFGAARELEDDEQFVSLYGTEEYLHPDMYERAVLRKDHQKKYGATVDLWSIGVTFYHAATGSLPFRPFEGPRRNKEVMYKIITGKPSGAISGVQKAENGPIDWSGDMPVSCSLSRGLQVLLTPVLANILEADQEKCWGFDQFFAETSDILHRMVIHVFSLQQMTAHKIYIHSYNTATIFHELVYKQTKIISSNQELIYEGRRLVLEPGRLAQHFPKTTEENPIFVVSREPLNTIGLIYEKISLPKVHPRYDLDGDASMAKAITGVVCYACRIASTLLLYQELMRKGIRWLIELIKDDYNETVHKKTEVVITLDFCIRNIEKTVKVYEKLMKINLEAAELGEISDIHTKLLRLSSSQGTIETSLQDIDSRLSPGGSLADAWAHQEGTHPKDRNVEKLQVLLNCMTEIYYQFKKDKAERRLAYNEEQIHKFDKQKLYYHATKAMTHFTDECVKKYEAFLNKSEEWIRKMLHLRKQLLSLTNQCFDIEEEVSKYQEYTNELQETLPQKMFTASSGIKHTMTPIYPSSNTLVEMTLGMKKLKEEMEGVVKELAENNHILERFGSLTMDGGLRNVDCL
# [4] = biological target: Tyrosine-protein kinase SYK (Homo sapiens) (UniProt P43405); test: Inhibition of human recombinant SYK at 500 nM in presence of ATP by radiometric assay relative to control
# [5] = biological target: Mitogen-activated protein kinase kinase kinase kinase 1 (Homo sapiens) (UniProt Q92918); test: Inhibition of human recombinant HPK1 at 15 nM related to control ULK1
# [6] = biological target: T2, Serine/threonine-protein kinase BRSK1 (Homo sapiens) (UniProt Q8TDC3); test: Inhibition of human recombinant BRSK1 at 15 nM in presence of ATP by radiometric assay relative to control
# T2 sequence (whole entry): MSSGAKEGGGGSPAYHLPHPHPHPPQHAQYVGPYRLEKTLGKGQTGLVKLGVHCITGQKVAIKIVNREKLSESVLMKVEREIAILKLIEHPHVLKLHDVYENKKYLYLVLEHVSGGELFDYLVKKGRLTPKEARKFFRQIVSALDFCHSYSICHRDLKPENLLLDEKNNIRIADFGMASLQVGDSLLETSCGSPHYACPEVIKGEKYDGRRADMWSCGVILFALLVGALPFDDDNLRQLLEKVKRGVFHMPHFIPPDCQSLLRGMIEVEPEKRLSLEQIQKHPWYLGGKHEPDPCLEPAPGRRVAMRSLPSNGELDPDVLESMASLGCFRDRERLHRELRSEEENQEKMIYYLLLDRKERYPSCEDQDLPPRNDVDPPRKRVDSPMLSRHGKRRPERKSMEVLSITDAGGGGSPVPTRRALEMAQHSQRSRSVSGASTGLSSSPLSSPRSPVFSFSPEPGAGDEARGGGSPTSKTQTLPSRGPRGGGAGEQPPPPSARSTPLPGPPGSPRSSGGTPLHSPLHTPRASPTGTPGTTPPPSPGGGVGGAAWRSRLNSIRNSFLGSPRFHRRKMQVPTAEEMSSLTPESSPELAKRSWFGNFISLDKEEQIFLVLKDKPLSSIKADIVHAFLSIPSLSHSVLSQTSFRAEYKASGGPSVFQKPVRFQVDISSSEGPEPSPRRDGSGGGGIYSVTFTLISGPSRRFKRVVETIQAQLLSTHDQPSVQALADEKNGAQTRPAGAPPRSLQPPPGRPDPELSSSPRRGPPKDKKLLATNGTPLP
# In short: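 Part of a radiometric in vitro activity panel of 327 recombinant human kinases. Each kinase was tested in duplicate at one inhibitor concentration. Activity remaining was expressed as a percentage of the vehicle control, and percent inhibition was taken as 100 minus that value.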
# [7] = biological target: T3, Serine/threonine-protein kinase BRSK2 (Homo sapiens) (UniProt Q8IWQ3); test: Inhibition of human recombinant BRSK2 at 15 nM in presence of ATP by radiometric assay relative to control
# T3 sequence (whole entry): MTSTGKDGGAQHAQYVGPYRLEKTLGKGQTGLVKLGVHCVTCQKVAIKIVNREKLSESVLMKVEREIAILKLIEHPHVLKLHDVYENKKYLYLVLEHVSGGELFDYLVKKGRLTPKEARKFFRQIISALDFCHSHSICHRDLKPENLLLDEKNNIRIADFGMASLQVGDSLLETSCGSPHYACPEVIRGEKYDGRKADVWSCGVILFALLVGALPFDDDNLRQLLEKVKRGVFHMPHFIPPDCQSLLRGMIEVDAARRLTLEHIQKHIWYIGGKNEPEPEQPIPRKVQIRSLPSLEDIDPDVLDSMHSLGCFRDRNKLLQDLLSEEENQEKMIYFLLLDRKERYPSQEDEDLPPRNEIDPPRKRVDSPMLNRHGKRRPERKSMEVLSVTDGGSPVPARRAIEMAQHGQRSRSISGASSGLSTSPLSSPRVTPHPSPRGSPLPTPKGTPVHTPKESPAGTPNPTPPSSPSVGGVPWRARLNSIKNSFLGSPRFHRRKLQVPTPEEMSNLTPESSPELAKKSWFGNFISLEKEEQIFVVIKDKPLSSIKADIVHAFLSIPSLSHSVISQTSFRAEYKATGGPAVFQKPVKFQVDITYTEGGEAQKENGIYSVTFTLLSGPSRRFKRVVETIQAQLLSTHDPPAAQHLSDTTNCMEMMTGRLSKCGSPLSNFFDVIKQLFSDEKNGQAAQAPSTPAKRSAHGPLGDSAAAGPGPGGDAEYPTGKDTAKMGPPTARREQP
# In short: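 Recombinant human kinase panel (327 kinases) run as radiometric activity assays, each kinase in duplicate at one compound concentration. Activity remaining expressed relative to vehicle control; percent inhibition taken as 100% minus % activity remaining.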
# [8] = biological target: Macrophage-stimulating protein receptor (Homo sapiens) (UniProt Q04912); test: Inhibition of human recombinant RON at 15 nM in presence of ATP by radiometric assay relative to control
# Macrophage-stimulating protein receptor (Homo sapiens), sequence (Q04912 25-304 limits assumed): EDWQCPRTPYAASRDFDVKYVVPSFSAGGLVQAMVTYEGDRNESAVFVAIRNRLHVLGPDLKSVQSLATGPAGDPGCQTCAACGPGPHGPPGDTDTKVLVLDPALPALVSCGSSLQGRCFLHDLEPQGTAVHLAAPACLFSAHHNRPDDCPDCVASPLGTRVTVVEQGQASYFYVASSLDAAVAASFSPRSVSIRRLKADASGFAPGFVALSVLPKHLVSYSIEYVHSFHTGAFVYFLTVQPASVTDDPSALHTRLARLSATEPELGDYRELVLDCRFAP
# Macrophage-stimulating protein receptor (Homo sapiens), sequence (Q04912 310-1400 limits assumed): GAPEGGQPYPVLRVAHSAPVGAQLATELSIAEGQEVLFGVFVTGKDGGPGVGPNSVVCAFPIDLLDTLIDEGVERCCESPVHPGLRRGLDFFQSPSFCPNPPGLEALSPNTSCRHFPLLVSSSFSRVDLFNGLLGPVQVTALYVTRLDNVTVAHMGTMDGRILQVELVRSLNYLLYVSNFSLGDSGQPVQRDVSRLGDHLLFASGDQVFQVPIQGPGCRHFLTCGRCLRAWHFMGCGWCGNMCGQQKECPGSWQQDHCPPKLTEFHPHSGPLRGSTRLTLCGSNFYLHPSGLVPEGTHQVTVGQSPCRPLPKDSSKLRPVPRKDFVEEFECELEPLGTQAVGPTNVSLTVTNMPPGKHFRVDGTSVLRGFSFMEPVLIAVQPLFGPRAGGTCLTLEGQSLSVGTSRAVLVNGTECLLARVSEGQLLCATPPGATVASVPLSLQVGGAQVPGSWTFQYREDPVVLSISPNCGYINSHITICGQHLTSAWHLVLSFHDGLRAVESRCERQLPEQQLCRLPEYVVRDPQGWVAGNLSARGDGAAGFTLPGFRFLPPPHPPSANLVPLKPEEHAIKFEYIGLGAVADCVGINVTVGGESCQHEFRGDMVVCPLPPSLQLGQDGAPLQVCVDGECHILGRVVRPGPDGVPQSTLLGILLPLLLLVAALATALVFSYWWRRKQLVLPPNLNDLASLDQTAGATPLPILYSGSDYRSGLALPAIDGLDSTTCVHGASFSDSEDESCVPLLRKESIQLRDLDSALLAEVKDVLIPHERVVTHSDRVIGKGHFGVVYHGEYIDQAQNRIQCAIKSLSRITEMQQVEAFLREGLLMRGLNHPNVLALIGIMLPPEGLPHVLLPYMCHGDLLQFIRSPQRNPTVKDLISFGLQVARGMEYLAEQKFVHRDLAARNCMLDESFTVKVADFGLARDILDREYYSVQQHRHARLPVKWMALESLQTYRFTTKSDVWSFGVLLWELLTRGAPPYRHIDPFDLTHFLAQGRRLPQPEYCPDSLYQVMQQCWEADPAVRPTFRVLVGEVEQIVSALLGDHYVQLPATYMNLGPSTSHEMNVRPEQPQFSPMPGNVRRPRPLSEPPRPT
# Mitogen-activated protein kinase kinase kinase kinase 1 (Homo sapiens), sequence (Q92918 whole entry, looked up): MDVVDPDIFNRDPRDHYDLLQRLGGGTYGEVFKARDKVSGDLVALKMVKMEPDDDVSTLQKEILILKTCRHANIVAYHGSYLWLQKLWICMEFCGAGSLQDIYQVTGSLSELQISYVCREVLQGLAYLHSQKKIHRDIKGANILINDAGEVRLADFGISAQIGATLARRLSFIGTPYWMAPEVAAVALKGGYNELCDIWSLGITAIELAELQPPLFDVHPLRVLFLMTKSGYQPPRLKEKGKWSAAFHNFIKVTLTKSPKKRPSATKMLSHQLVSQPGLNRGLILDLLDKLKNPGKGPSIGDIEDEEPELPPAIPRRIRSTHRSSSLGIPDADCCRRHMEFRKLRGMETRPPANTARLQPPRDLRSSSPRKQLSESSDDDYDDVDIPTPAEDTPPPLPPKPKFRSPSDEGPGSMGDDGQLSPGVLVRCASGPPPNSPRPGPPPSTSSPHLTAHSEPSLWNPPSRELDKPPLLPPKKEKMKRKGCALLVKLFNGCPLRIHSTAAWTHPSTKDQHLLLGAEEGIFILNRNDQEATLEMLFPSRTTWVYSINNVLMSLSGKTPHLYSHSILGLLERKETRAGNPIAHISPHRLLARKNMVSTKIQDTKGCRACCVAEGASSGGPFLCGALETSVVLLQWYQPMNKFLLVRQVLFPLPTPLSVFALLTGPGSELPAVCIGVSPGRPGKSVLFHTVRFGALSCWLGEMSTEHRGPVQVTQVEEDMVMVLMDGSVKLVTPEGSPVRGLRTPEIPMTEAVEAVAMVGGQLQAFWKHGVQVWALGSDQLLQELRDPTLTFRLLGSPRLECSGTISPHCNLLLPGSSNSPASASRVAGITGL
# Mitogen-activated protein kinase kinase kinase 9 (Homo sapiens), sequence (P80192 whole entry, looked up): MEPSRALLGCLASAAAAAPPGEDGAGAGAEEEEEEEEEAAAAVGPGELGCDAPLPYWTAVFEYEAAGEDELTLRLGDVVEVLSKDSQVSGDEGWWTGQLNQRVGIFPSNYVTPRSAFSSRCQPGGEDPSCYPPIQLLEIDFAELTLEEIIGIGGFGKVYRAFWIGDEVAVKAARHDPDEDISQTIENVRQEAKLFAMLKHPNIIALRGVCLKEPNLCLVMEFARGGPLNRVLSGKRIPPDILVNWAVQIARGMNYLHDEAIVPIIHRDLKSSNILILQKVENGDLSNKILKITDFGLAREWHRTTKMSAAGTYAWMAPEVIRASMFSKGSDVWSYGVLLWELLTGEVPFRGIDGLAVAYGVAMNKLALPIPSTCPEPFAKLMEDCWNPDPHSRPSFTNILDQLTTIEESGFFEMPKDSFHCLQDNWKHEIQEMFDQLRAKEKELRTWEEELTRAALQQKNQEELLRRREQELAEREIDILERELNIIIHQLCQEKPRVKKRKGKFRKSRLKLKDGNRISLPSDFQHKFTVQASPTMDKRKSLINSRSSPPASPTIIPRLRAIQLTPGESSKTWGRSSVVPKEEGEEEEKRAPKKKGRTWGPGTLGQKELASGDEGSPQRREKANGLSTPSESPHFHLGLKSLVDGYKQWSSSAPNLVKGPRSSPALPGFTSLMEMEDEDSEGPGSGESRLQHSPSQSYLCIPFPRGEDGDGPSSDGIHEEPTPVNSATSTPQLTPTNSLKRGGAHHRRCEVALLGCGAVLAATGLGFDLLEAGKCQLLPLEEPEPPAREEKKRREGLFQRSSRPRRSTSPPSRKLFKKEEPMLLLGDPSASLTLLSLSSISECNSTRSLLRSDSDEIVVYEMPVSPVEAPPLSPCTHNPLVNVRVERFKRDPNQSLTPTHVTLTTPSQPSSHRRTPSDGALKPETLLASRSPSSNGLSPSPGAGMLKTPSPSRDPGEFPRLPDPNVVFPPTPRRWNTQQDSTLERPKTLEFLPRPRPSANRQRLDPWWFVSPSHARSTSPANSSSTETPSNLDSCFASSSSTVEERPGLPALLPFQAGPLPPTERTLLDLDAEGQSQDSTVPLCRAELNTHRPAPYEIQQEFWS
# RAC-alpha serine/threonine-protein kinase (Homo sapiens), sequence (P31749 whole entry): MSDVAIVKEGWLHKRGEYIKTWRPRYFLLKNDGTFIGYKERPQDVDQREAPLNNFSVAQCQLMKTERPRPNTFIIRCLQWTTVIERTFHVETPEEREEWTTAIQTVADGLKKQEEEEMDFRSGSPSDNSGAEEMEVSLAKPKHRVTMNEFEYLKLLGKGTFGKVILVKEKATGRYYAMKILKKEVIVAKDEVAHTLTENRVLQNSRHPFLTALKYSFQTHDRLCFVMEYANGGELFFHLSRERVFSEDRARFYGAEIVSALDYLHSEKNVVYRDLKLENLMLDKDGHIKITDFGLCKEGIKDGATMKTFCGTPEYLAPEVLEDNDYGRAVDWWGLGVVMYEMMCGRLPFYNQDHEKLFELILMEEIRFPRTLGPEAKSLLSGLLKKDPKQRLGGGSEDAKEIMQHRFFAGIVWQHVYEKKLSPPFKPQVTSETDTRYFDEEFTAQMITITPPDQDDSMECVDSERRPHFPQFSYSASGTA
smiles,measurement,setting,value
O=C(N[C@@H](C1CC1)C(F)(F)F)c1cc(-c2cnn3cc(-c4ccc(F)cc4)cnc23)cs1,inhibition,[1],7%
same,inhibition,[2],0%
same,inhibition,[3],26%
CNC(=O)c1ccccc1Oc1nc(Nc2cc(OC)c(OC)c(OC)c2)ncc1Br,inhibition,[4],0%
CC(C)[C@H](NC(=O)c1cc(-c2cnn3cc(-c4ccc(OCCN5CCCCC5)cc4)cnc23)cs1)C(F)(F)F,fold change (FC),[5],0
same,inhibition,[6],13%
same,inhibition,[7],25%
same,inhibition,[8],2%
